Experimental data collected from several papers.
Target: Serine/threonine-protein kinase 35 (STK35, Homo sapiens, UniProt Q8TDR2)

Structure (SMILES) | test | setting | remaining binding
O=C(c1ccc(Nc2ncc(Cl)c(-c3cc4ccccc4s3)n2)cc1)N1CCC(N2CCCC2)CC1 | binding, competition with immobilised ligand | 1 µM | 67%
Cc1c[nH]c2nccc(Oc3c(F)cc(Nc4cc(Cl)nc(N)n4)cc3F)c12 | cell-free assay, competition with immobilised ligand | 0.1 µM | 94%
O=C(NCC1CCOCC1)c1n[nH]cc1NC(=O)c1c(F)cccc1F | binding, competition with immobilised ligand | 1 µM | 92%
NS(=O)(=O)c1cc(NC(=O)C2(c3ccccc3Cl)CC2)ccc1Oc1cccc(Cl)c1 | cell-free assay, competition with immobilised ligand | 1 µM | 94%
N[C@H]1CCN(c2nccc(-c3cnn4ncccc34)n2)C1 | binding | 1 µM | 89%
Cc1nccc(COC(=O)N2C[C@@H]3[C@@H](CNC(=O)c4ccc5[nH]nnc5c4)[C@@H]3C2)n1 | cell-free assay, competition with immobilised ligand | 1 µM | 83%
c1cncc(-c2cccc(Nc3nccc(NC4CCCCC4)n3)c2)c1 | binding, competition with immobilised ligand | 10 µM | 86%
Nc1ncc2c(n1)-c1c([nH]c3ccc(C#CC4CC4)cc13)CCCC2 | binding, competition with immobilised ligand | 1 µM | 100%
Cc1cnn2ncc(-c3ccnc(N(C)C)n3)c2c1 | binding | 1 µM | 100%
CN1CCN(c2cnc3c(C4CCN(C(=O)c5ccc(OC(F)(F)F)cc5N)CC4)ncnc3c2)CC1 | cell-free assay, competition with immobilised ligand | 1 µM | 100%
COc1ccnn2ncc(-c3ccnc(N(C)C)n3)c12 | binding | 1 µM | 95%
COc1cnc(Nc2cccc(S(N)(=O)=O)c2)nc1N1CCN(c2ccccc2)C(=O)C1 | binding, competition with immobilised ligand | 1 µM | 100%
CN(C)c1nccc(-c2cnn3ncccc23)n1 | binding | 1 µM | 100%
COc1ccc2cc(OCC3(C(=O)O)CN(C(=O)c4ccc(F)cc4)C3)ccc2c1 | cell-free assay, competition with immobilised ligand | 1 µM | 100%
CN(CCCC(F)(F)F)c1nccc(-c2cnn3ncccc23)n1 | binding | 1 µM | 100%
O=C(c1ccc(Nc2nccc(-c3cc4ccccc4s3)n2)cc1)N1CCC(N2CCCC2)CC1 | binding, competition with immobilised ligand | 1 µM | 100%
C[C@@H]1CCN(c2nccc(-c3cnn4ncccc34)n2)C1 | binding | 1 µM | 72%
O=C(c1ccc(Nc2ncc(Cl)c(-c3ccc(Cl)s3)n2)cc1)N1CCC(N2CCCC2)CC1 | binding, competition with immobilised ligand | 1 µM | 99%
CNC(=O)[C@@H]1CC[C@@H](n2c(-c3ccc4cnccc4c3)nc3ccc(C(=O)NCc4cccc(C(N)=O)c4)cc32)C1 | binding, competition with immobilised ligand | 1 µM | 98%
CN(C)C(=O)Cn1cc(-c2nc(C3(c4ccc(-c5cnc(N)nc5)cc4)CC3)no2)cn1 | cell-free assay, competition with immobilised ligand | 1 µM | 94%
CN(C)c1nccc(-c2cnc3ncccn23)n1 | binding | 1 µM | 100%
C=CC(=O)N1CCC(C(=O)NCC(=O)N2CCN(c3nc(-c4cnc(N)nc4C(F)F)nc(N4CCOCC4)n3)CC2)CC1 | binding, competition with immobilised ligand | 1 µM | 93%
